Experimental data from ChEMBL document CHEMBL1955737, “Diarylpyrimidine-dihydrobenzyloxopyrimidine hybrids: new, wide-spectrum anti-HIV-1 agents active at (sub)-nanomolar level” (J Med Chem, 2011).

How the values were obtained:
[1] = system: Human immunodeficiency virus 1; experiment: Ratio of ID50 for HIV 1 reverse transcriptase Y188L mutant to ID50 for wild type HIV 1 NL4-3 reverse transcriptase
Procedure, shortened: (§1)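 Recombinant HIV-1 RT (wild type or K103N, L100I, Y181I or Y188L), purified to >95%, at 2-4 nM. RNA-dependent DNA polymerase assay with 0.5 μg poly(rA)/oligo(dT) 10:1 (0.3 μM 3'-OH ends) and 10 μM [3H]dTTP in 8% final DMSO. Initial velocities were taken from aliquots sampled every 2 min. […] The ratio is mutant ID50 over wild-type ID50. Means of at least three experiments.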

[2] = system: Human immunodeficiency virus 1; experiment: Resistance ratio of EC50 for HIV 1 harboring reverse transcriptase Y188L mutant infected in human MT4 cells to EC50 for wild type HIV 1 NL4-3 infected in human MT4 cells; type: functional
Procedure, shortened: (§2)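 Fold change is the EC50 against the mutant strain (K103N, Y181C, Y188L or IRLL98) divided by the EC50 against wild-type NL4-3. Both EC50s come from MT-4 cells infected in the presence of a range of drug concentrations, with MTT viability read at day 5. Values are means of at least two experiments.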

[3] = molecular target: Human immunodeficiency virus type 1 reverse transcriptase (Human immunodeficiency virus 1) (UniProt Q72547)
[4] = system: Human immunodeficiency virus type 1 reverse transcriptase (Human immunodeficiency virus 1), Q72547 [L100I]
[5] = system: Human immunodeficiency virus 1; experiment: Antiviral activity against HIV 1 harboring reverse transcriptase Y181C mutant infected in human MT4 cells assessed as inhibition of virus-induced cytopathic effect after 5 days by MTT assay; type: functional, organism-based; conditions: Human immunodeficiency virus 1, MT4, 120 h
Procedure, shortened: (§3)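 MT-4 cells (NIH AIDS Reagent Program) infected with the mutant HIV-1 strain in the presence of a range of drug concentrations. Mutant strains were from the MRC Centralised Facility for AIDS Reagents; IRLL98 carries K101Q, Y181C and G190A. Viable cells were counted by MTT colorimetry at day 5 post-infection. […] Values are means of at least two experiments.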

[6] = system: Human immunodeficiency virus 1; experiment: Ratio of ID50 for HIV 1 reverse transcriptase Y181I mutant to ID50 for wild type HIV 1 NL4-3 reverse transcriptase; procedure, shortened: as §1
[7] = system: Human immunodeficiency virus type 1 reverse transcriptase (Human immunodeficiency virus 1), Q72547 [K103N]
[8] = system: Human immunodeficiency virus 1; experiment: Ratio of ID50 for HIV 1 reverse transcriptase K103N mutant to ID50 for wild type HIV 1 NL4-3 reverse transcriptase; procedure, shortened: as §1
[9] = Selectivity index, ratio of CC50 for human MT4 cells to EC50 for HIV 1 NL4-3; type: toxicity, cell-based; conditions: read-out: Ratio CC50/EC50
Procedure, shortened: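 CC50 from mock-infected MT-4 cells and EC50 against HIV-1 NL4-3 in infected MT-4 cells, both by day-5 MTT viability read-out; index computed as CC50/EC50(NL4-3); means of at least two experiments.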

[10] = system: Human immunodeficiency virus 1; experiment: Antiviral activity against wild type HIV 1 NL4-3 infected in human MT4 cells assessed as inhibition of virus-induced cytopathic effect after 5 days by MTT assay; type: functional, organism-based; conditions: Human immunodeficiency virus 1, NL4-3, MT4, 120 h
[11] = system: Human immunodeficiency virus 1; experiment: Resistance ratio of EC50 for HIV 1 harboring reverse transcriptase K103N mutant infected in human MT4 cells to EC50 for wild type HIV 1 NL4-3 infected in human MT4 cells; type: functional; procedure, shortened: as §2
[12] = system: Human immunodeficiency virus 1; experiment: Antiviral activity against HIV 1 harboring reverse transcriptase K103N mutant infected in human MT4 cells assessed as inhibition of virus-induced cytopathic effect after 5 days by MTT assay; type: functional, organism-based; conditions: Human immunodeficiency virus 1, MT4, 120 h
[13] = system: Human immunodeficiency virus type 1 reverse transcriptase (Human immunodeficiency virus 1), Q72547 [Y181I]
[14] = system: Human immunodeficiency virus 1; experiment: Antiviral activity against HIV 1 harboring reverse transcriptase Y188L mutant infected in human MT4 cells assessed as inhibition of virus-induced cytopathic effect after 5 days by MTT assay; type: functional, organism-based; conditions: Human immunodeficiency virus 1, MT4, 120 h
[15] = system: Human immunodeficiency virus 1; experiment: Ratio of ID50 for HIV 1 reverse transcriptase L100I mutant to ID50 for wild type HIV 1 NL4-3 reverse transcriptase; procedure, shortened: as §1
[16] = system: Human immunodeficiency virus 1; experiment: Resistance ratio of EC50 for HIV 1 harboring reverse transcriptase Y181C mutant infected in human MT4 cells to EC50 for wild type HIV 1 NL4-3 infected in human MT4 cells; type: functional; procedure, shortened: as §2
[17] = Cytotoxicity against human MT4 cells assessed as cell viability by MTT assay; type: cell-based
[18] = system: Human immunodeficiency virus 1; experiment: Antiviral activity against multidrug-resistant HIV 1 IRLL98 harboring reverse transcriptase K101Q/Y181C/G190a mutant infected in human MT4 cells assessed as virus-induced cytopathic effect after 5 days by MTT assay; type: functional, organism-based; conditions: Human immunodeficiency virus 1, IRLL98, MT4, 120 h; procedure, shortened: as §3

CC(c1ccnc(Nc2ccc(C#N)cc2)n1)c1c(F)cccc1F (stereo unspecified)
Ratio [1]: 85
Ratio EC50 [2]: 200
ID50 [3]: 9 nM
ID50 [4]: 664 nM
EC50 [5]: 44.3 nM
Ratio [6]: 656
ID50 [7]: 248 nM
Ratio [8]: 28
selectivity ratio [9]: 75000
EC50 [10]: 0.5 nM
Ratio EC50 [11]: 55
EC50 [12]: 27.3 nM
ID50 [13]: 5910 nM
EC50 [14]: 100 nM
Ratio [15]: 74
Ratio EC50 [16]: 89
CC50 [17]: 37500 nM

N#Cc1ccc(Nc2nc(Cl)cc(Cc3c(F)cccc3F)n2)cc1
Ratio EC50 [2]: 105
ID50 [3]: 59 nM
EC50 [5]: 561 nM
ID50 [7]: 4360 nM
Ratio [8]: 74
selectivity ratio [9]: > 209
EC50 [10]: 13.4 nM
Ratio EC50 [11]: 13
EC50 [12]: 171 nM
ID50 [13]: > 80000 nM
EC50 [14]: 1400 nM
Ratio EC50 [16]: 42
CC50 [17]: > 2800 nM

CC(c1cc(=O)[nH]c(Nc2ccc(C#N)cc2)n1)c1c(F)cccc1F (stereo unspecified)
Ratio [1]: 149
Ratio EC50 [2]: 72
ID50 [3]: 28 nM
EC50 [5]: 88 nM
Ratio [6]: 438
ID50 [7]: 347 nM
Ratio [8]: 12
selectivity ratio [9]: > 312
EC50 [10]: 9.1 nM
Ratio EC50 [11]: 6
EC50 [12]: 56.8 nM
ID50 [13]: 12300 nM
EC50 [14]: 653 nM
Ratio EC50 [16]: 10
CC50 [17]: > 2840 nM

N#Cc1ccc(Nc2nc(Cc3c(F)cccc3F)cc(=O)[nH]2)cc1
Ratio [1]: 1550
ID50 [3]: 0.8 nM
ID50 [4]: 1600 nM
EC50 [5]: 344 nM
Ratio [6]: 70000
ID50 [7]: 2600 nM
Ratio [8]: 3250
selectivity ratio [9]: > 7.3
EC50 [10]: 344 nM
Ratio EC50 [11]: 0.8
EC50 [12]: 290 nM
ID50 [13]: 56000 nM
EC50 [14]: > 2500 nM
Ratio [15]: 2000
Ratio EC50 [16]: 1
CC50 [17]: > 2500 nM

O=C1Nc2ccc(Cl)cc2[C@@](C#CC2CC2)(C(F)(F)F)O1 [EFAVIRENZ]
EC50 [5]: 10.1 nM
EC50 [10]: 3.17 nM
EC50 [18]: 634 nM
EC50 [12]: 343 nM
CC50 [17]: 3170 nM

CC(c1cc(Cl)nc(Nc2ccc(C#N)cc2)n1)c1c(F)cccc1F (stereo unspecified)
Ratio [1]: 237
Ratio EC50 [2]: 557
ID50 [3]: 12 nM
EC50 [5]: 154 nM
Ratio [6]: 2380
ID50 [7]: 286 nM
Ratio [8]: 24
selectivity ratio [9]: > 1800
EC50 [10]: 1.5 nM
Ratio EC50 [11]: 34
EC50 [12]: 51.2 nM
ID50 [13]: 28600 nM
EC50 [14]: 836 nM
Ratio EC50 [16]: 102
CC50 [17]: > 2700 nM

N#Cc1ccc(Nc2nccc(Cc3c(F)cccc3F)n2)cc1
Ratio [1]: 306
Ratio EC50 [2]: 450
ID50 [3]: 6 nM
ID50 [4]: 671 nM
EC50 [5]: 60.2 nM
Ratio [6]: 1250
ID50 [7]: 500 nM
Ratio [8]: 83
selectivity ratio [9]: > 155000
EC50 [10]: 0.5 nM
Ratio EC50 [11]: 136
EC50 [12]: 68.2 nM
ID50 [13]: 7470 nM
EC50 [14]: 225 nM
Ratio [15]: 112
Ratio EC50 [16]: 120
CC50 [17]: > 77600 nM

Cc1c(Cl)nc(Nc2ccc(C#N)cc2)nc1Cc1c(F)cccc1F
Ratio [1]: 371
ID50 [3]: 17 nM
EC50 [5]: 2540 nM
ID50 [7]: 445 nM
Ratio [8]: 26
selectivity ratio [9]: > 125
EC50 [10]: 21.6 nM
Ratio EC50 [11]: 23
EC50 [12]: 739 nM
ID50 [13]: > 40000 nM
EC50 [14]: > 2700 nM
Ratio EC50 [16]: 80
CC50 [17]: > 2700 nM

Cc1c(C(C)c2c(F)cccc2F)nc(Nc2ccc(C#N)cc2)[nH]c1=O (stereo unspecified)
Ratio [1]: 172
Ratio EC50 [2]: 79
ID50 [3]: 0.4 nM
ID50 [4]: 1000 nM
EC50 [5]: 45.6 nM
Ratio [6]: 3500
ID50 [7]: 125 nM
Ratio [8]: 312
selectivity ratio [9]: 367
EC50 [10]: 2.9 nM
Ratio EC50 [11]: 21
EC50 [12]: 61.1 nM
ID50 [13]: 1400 nM
EC50 [14]: 230 nM
Ratio [15]: 2500
Ratio EC50 [16]: 16
CC50 [17]: 1060 nM

Cc1c(Cc2c(F)cccc2F)nc(Nc2ccc(C#N)cc2)[nH]c1=O
ID50 [3]: 200 nM
EC50 [5]: > 2840 nM
ID50 [7]: 21400 nM
Ratio [8]: 107
selectivity ratio [9]: > 11.6
EC50 [10]: 244 nM
Ratio EC50 [11]: 6
EC50 [12]: 1390 nM
ID50 [13]: > 80000 nM
EC50 [14]: > 2840 nM
CC50 [17]: > 2840 nM

Cc1cnc(Nc2ccc(C#N)cc2)nc1Cc1c(F)cccc1F
Ratio EC50 [2]: 308
ID50 [3]: 9 nM
ID50 [4]: 2960 nM
EC50 [5]: 358 nM
ID50 [7]: 262 nM
Ratio [8]: 29
selectivity ratio [9]: > 22500
EC50 [10]: 3.3 nM
Ratio EC50 [11]: 27
EC50 [12]: 88.3 nM
ID50 [13]: > 80000 nM
EC50 [14]: 1020 nM
Ratio [15]: 329
Ratio EC50 [16]: 108
CC50 [17]: > 74300 nM

Cc1cnc(Nc2ccc(C#N)cc2)nc1C(C)c1c(F)cccc1F (stereo unspecified)
Ratio [1]: 43
Ratio EC50 [2]: 52
ID50 [3]: 6.9 nM
ID50 [4]: 128 nM
EC50 [5]: 42.5 nM
Ratio [6]: 725
ID50 [7]: 154 nM
Ratio [8]: 22
selectivity ratio [9]: 119000
EC50 [10]: 0.6 nM
Ratio EC50 [11]: 86
EC50 [12]: 51.9 nM
ID50 [13]: 5000 nM
EC50 [14]: 31.4 nM
Ratio [15]: 19
Ratio EC50 [16]: 71
CC50 [17]: 71400 nM
